Article PMC6363533 (Biochemistry, 2018)
Changes are numbered by the printed parent chain. Marks after values point to notes of the source that are not given here.

B1: KMM: His-tagged recombinant β-antithrombin double mutant, Lys125 and Arg129 mutated to Met (protein)
chain: HGSPVDICTAKPRDIPMNPMCIYRSPEKKATEDEGSEQKIPEATNRRVWELSKANSRFATTFYQHLADSKNDNDNIFLSPLSISTAFAMTKLGACNDTLQQLMEVFKFDTISEKTSDQIHFFFAMLNCMLYRKAQKSSKLVSANRLFGDKSLTFNETYQDISELVYGAKLQPLDFKENAEQSRAAINKWVSNKTEGRITDVIPSEAINELTVLVLVNTIYFKGLWKSKFSPENTRKELFYKADGESCSASMMYQEGKFRYRRVAEGTQVLELPFKGDDITMVLILPKPEKSLAKVEKELTPEVLQEWLDELEEMMLVVHMPRFRIEDGFSLKEQLQDMGLVDLFSPEKSKLPGIVAEGRDDLYVSDAFHKAFLEVNEEGSEAAASTAVVIAGRSLNPNRVTFKANRPFLVFIREVPLNTIIFMGRVANPCVK
modifications: left off: His6, C-terminal, kept
B2: MMR: His-tagged recombinant β-antithrombin double mutant, Lys114 and Lys125 mutated to Met (protein)
chain: B1 chain with K114M, M129R
modifications: left off: His6, C-terminal, kept
B3: MKM: His-tagged recombinant β-antithrombin double mutant, Lys114 and Arg129 mutated to Met (protein)
chain: B1 chain with K114M, M125K
modifications: left off: His6, C-terminal, kept
B4: MMM: His-tagged recombinant β-antithrombin triple mutant, Lys114, Lys125 and Arg129 mutated to Met (protein)
chain: B1 chain with K114M
modifications: left off: His6, C-terminal, kept

Experiments:
factor Xa = factor Xa (Homo sapiens, UniProt P00742); format: biochemical; conditions: for k−H FXa, association rate constant of free antithrombin / k−H FXa, fractional wild-type value (in parentheses) / Enhancement of basal reactivities with both factors Xa and IXa: absence of heparin; for k−H FXa, association rate constant of free antithrombin / k−H FXa, fractional wild-type value (in parentheses) / kH FXa, association rate constant of heparin-complexed antithrombin / kH FXa, fractional wild-type value (in parentheses): 20 mM MES; for k−H FXa, association rate constant of free antithrombin / kH FXa, association rate constant of heparin-complexed antithrombin: 5 mM CaCl2, 0.1 % PEG 8000, pH 6.0, 25°C, ±S.E.; for k−H FXa, fractional wild-type value (in parentheses) / kH FXa, fractional wild-type value (in parentheses): 5 mM CaCl2, pH 6.0, 25°C; for Enhancement of basal reactivities with both factors Xa and IXa: relative to wild-type, range covers factor Xa and factor IXa; for kH FXa, association rate constant of heparin-complexed antithrombin / kH FXa, fractional wild-type value (in parentheses): natural pentasaccharide complex
factor IXa = factor IXa (Homo sapiens, UniProt P00740); format: biochemical; conditions: for k−H FIXa, association rate constant of free antithrombin / k−H FIXa, fractional wild-type value (in parentheses): absence of heparin; for k−H FIXa, association rate constant of free antithrombin / k−H FIXa, fractional wild-type value (in parentheses) / kH FIXa, association rate constant of heparin-complexed antithrombin / kH FIXa, fractional wild-type value (in parentheses): 20 mM MES; for k−H FIXa, association rate constant of free antithrombin / kH FIXa, association rate constant of heparin-complexed antithrombin: 5 mM CaCl2, 0.1 % PEG 8000, pH 6.0, 25°C, ±S.E.; for k−H FIXa, fractional wild-type value (in parentheses) / kH FIXa, fractional wild-type value (in parentheses): 5 mM CaCl2, pH 6.0, 25°C; for kH FIXa, association rate constant of heparin-complexed antithrombin / kH FIXa, fractional wild-type value (in parentheses): natural pentasaccharide complex; for Heparin-activated reactivity with factor IXa, % of wild-type: saturating natural pentasaccharide, MES/Ca2+ pH 6 buffer
[1] = format: binding; conditions: for Loss of nonionic binding energy relative to wild-type / Kd: natural pentasaccharide; for Kd: read-out: KD,obs, I 0.04, pH 6.0, 25°C, measured directly at I 0.04 or calculated from the ionic strength dependence of KD,obs
Outline: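 Recombinant His-tagged antithrombin (~100 nM), expressed in Sf9 and Ni-NTA purified, was titrated with pentasaccharide at 25°C. Binding was followed by tryptophan fluorescence enhancement (ex 280 nm, em 340 nm). Stocks were diluted extensively. Data were fit by quadratic binding equation for KD and stoichiometry.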

Rapid = format: binding; conditions: for Limiting rate constant at heparin saturation (k+2 + k−2) / 1/K2 / k+2, forward conformational activation rate constant / k−2, reverse conformational activation rate constant: natural pentasaccharide; for 1/K2 / k+2, forward conformational activation rate constant / k−2, reverse conformational activation rate constant: I 0.04, pH 6.0, 25°C; for k+2, forward conformational activation rate constant / k−2, reverse conformational activation rate constant: ±S.E.; for k−2, reverse conformational activation rate constant: possibly overestimated (conformational selection pathway)
[2] = estimated based on factor Xa reactivity enhancements

Sequence of factor IXa (P00740 47-191 limits assumed): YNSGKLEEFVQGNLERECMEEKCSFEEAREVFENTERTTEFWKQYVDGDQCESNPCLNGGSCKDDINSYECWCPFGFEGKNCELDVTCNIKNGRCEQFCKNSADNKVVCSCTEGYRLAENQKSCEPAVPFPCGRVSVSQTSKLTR
Sequence of factor IXa (P00740 227-461 limits assumed): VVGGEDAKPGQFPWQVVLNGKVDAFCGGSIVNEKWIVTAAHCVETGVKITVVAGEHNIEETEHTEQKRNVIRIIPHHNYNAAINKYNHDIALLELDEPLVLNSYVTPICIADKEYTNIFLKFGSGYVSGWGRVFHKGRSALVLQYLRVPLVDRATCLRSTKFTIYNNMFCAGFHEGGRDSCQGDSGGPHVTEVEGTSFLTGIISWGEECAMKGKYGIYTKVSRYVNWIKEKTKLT
Sequence of factor Xa (P00742 41-179 limits assumed): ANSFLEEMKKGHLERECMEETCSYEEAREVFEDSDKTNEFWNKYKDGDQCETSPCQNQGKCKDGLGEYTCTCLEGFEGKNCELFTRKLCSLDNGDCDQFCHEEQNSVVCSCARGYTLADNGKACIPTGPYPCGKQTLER
Sequence of factor Xa (P00742 235-488 limits assumed): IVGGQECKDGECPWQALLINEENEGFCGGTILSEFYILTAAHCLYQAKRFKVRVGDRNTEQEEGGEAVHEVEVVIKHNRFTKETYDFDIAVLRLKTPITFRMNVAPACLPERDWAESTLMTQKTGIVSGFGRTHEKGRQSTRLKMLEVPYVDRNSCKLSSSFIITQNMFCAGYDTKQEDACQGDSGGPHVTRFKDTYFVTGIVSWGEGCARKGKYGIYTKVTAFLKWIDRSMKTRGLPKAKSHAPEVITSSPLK

Molecule	k−H FXa, association rate constant of free antithrombin (factor Xa)	k−H FXa, fractional wild-type value (in parentheses) (factor Xa)	Enhancement of basal reactivities with both factors Xa and IXa (factor Xa)	kH FXa, association rate constant of heparin-complexed antithrombin (factor Xa)	kH FXa, fractional wild-type value (in parentheses) (factor Xa)	k−H FIXa, association rate constant of free antithrombin (factor IXa)	k−H FIXa, fractional wild-type value (in parentheses) (factor IXa)	kH FIXa, association rate constant of heparin-complexed antithrombin (factor IXa)	kH FIXa, fractional wild-type value (in parentheses) (factor IXa)	Loss of nonionic binding energy relative to wild-type [1]	Kd [1]	Limiting rate constant at heparin saturation (k+2 + k−2) (Rapid; I 0.04, pH 6, 25°C)	1/K2 (Rapid; 1/K2 = (K1/KD,obs) − 1)	k+2, forward conformational activation rate constant (Rapid)	also measured
KKM: His-tagged recombinant β-antithrombin variant with Arg129 mutated to Met	1.3±0.1 × 10^3 M^−1s^−1	2.3	1.3–2.3 fold	7.6±0.3 ×10^4 M^−1s^−1	0.99	6.9±0.4 × 10^1 M^−1s^−1	1.3	6.2±0.3 × 10^3 M^−1s^−1	0.62	17%	0.00016 µM	1020 s⁻¹	10000	1020 ± 120 s⁻¹	–
KKR (WT): Recombinant wild-type β-antithrombin (Asn135 mutated to Gln) with C-terminal 6XHis-tag, expressed in Sf9 insect cells	5.7±0.4 × 10^2 M^−1s^−1	1	–	–	1	5.4±0.4 × 10^1 M^−1s^−1	1	–	1	–	–	–	6 × 10^6	1140 ± 110 s⁻¹	–
KMR: His-tagged recombinant β-antithrombin variant with Lys125 mutated to Met	1.2±0.1 × 10^3 M^−1s^−1	2.1	1.3–2.3 fold	8.1±0.3 ×10^4 M^−1s^−1	1.1	9.6±0.6 × 10^1 M^−1s^−1	1.8	6.8±0.8 × 10^3 M^−1s^−1	0.68	24%	0.00086 µM	550 to 690 s⁻¹	4300	550 ± 40 s⁻¹	–
MKR: His-tagged recombinant β-antithrombin variant with Lys114 mutated to Met	2.6±0.3 × 10^2 M^−1s^−1	0.46	–	6.4±0.3 ×10^4 M^−1s^−1	0.83	–	–	2.1±0.1 × 10^3 M^−1s^−1	0.21	–	0.56 µM	40 s⁻¹	8^c	17 ± 2 s⁻¹	k+2, forward conformational activation rate constant (Rapid; listed as Lys114): ~ 20 s^−1; k−2, reverse conformational activation rate constant (Rapid): 23±2^c s^−1
B1	2.0±0.1 ×10^3 M^−1s^−1	3.5	2.8–3.5 fold	5.6±0.4 ×10^4 M^−1s^−1	0.73	1.5±0.2 × 10^2 M^−1s^−1	2.8	3.6±0.2 × 10^3 M^−1s^−1	0.36	–	0.07 µM	550 to 690 s⁻¹	~400^c	690 ± 240 s⁻¹	Heparin pentasaccharide binding stoichiometry [1]: ~0.5 mole heparin/mole antithrombin; k−2, reverse conformational activation rate constant (Rapid): 74±7^c s^−1; k−2, reverse conformational activation rate constant (Rapid; listed as Lys125/Arg129): ~ 70 s^−1
B2	–	–	–	2.3±0.3 ×10^4 M^−1s^−1	0.30	–	–	3.0±0.1 × 10^2 M^−1s^−1	0.03	–	45 µM	–	–	–	Heparin-activated reactivity with factor IXa, % of wild-type (factor IXa): 3%; 1/K2 (Rapid; [2]): ~0.5^d
B3	3.5±0.5 ×10^2 M^−1s^−1	0.61	–	8.5±0.4 ×10^4 M^−1s^−1	1.1	1.3±0.2×10^1 M^−1s^−1	0.24	2.1±0.1 × 10^3 M^−1s^−1	0.21	–	18 µM	–	–	–	1/K2 (Rapid; [2]): ~10^d; Observed rate constant kobs of pentasaccharide binding, no saturable increase (Rapid; over the range 0.5–20 μM heparin, I 0.04, pH 6, 25°C): ~ 60 s^−1
B4	–	–	–	–	0.04	2.3±0.2 × 10^1 M^−1s^−1	0.43	–	0.003	60%	–	–	–	–	Heparin-activated reactivity with factor IXa, % of wild-type (factor IXa): 0.3%
